Experimental data as given in paper PMC12017310 (Science Advances, 2025).
Blank lines part the entries; values can stand above or below the molecule they belong to. Peptide text beside a SMILES is read from it. * marks the point of attachment. Cbz = O=C(OCc1ccccc1)*

Assays:
CDK12 = CDK12 (Homo sapiens, UniProt Q9NYV4); test: Western blot of CDK12 in PCa cell lines; type: cell-based; settings: 22Rv1, MG132 pre-treatment 2 hours, then BSJ-5-63
Procedure, shortened: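 Equal protein amounts separated by SDS-PAGE and transferred to PVDF. Primary antibodies in 5% BSA/TBST overnight at 4°C; secondary antibody 1 h at room temperature. Blots shown are representative of three independent experiments.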

PCa cells = test: Colony formation assay; type: cell-based, human; settings: cell viability and colony formation assays
Procedure, shortened: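 Seeding was 30,000 cells/well for 22Rv1 (six-well plates), with overnight attachment before treatment. Colonies grown 14 days at 37°C, 5% CO2, with weekly medium change. Stained with 0.1% crystal violet and quantified by image analysis. Three independent experiments.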

22Rv1 xenografts = test: In vivo 22Rv1 xenograft model; set-up: species or system male SCID mice; settings: BSJ-5-63 25 mg/kg ip; olaparib 50 mg/kg p.o.
Procedure, shortened: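 22Rv1 cells (5 × 10^6 in 50 μl plus 50 μl Matrigel) injected subcutaneously into the right flank; n = 5/group, randomised at ~150 mm3. Volume = length × width² × 0.5. Monotherapy: 50 mg/kg ip daily or 1 day on/2 days off for 12 days; vehicle 5% DMSO/15% Solutol HS-15/80% saline. Sequential arms: test compound 25 mg/kg ip and PARP inhibitor 50 mg/kg p.o. Tumours weighed; H&E and cleaved caspase-3 IHC performed.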

DU145 xenografts = test: In vivo DU145 xenograft model; set-up: species or system male SCID mice; settings: BSJ-5-63 25 mg/kg ip; olaparib 50 mg/kg p.o.
Procedure, shortened: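 DU145 xenografts were set up subcutaneously with Matrigel in the right flank. At ~150 mm3, mice were randomised into four groups (n = 5): vehicle p.o., PARP inhibitor 50 mg/kg p.o., test compound 25 mg/kg ip, or sequential combination. Dosing volume 0.1 ml/10 g. Body weight recorded daily. Study ended after 3–4 weeks or at 2 cm tumour length.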

BID-PC4 PDX = test: In vivo BID-PC4 PDX model; set-up: species or system male SCID mice; settings: BSJ-5-63 25 mg/kg ip; olaparib 50 mg/kg p.o.
Procedure, shortened: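 Tumour bits in 50 μl PBS plus 50 μl Matrigel implanted subcutaneously (right flank) into intact male SCID mice. At ~150 mm3, randomised into four groups (n = 5): vehicle (5% DMSO/15% Solutol HS-15/80% saline) p.o., PARP inhibitor 50 mg/kg p.o., test compound 25 mg/kg ip, or sequential combination. Body weight recorded daily. Run for 3 weeks or until 2 cm tumour length; tumours excised and weighed.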

[1] = system: CDK12-KO 22Rv1 xenografts; test: In vivo CDK12-KO 22Rv1 xenograft model; set-up: species or system male SCID mice; settings: olaparib 50 mg/kg, p.o., daily
Procedure, shortened: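 CDK12-KO (two sgRNAs) and AAVS1-control 22Rv1 cells made by lentiviral spin infection of Cas9-expressing cells (blasticidin 20 μg/ml). Implanted subcutaneously (5 × 10^6 with Matrigel). At ~150 mm3, each line randomised to vehicle p.o. or PARP inhibitor 50 mg/kg p.o. daily for 3 weeks (or until 2 cm tumour length). Tumours excised and weighed.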

[2] = In vitro mouse liver microsomal stability assay; type: in vitro ADME; settings: liver microsomes
Procedure, shortened: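 Mouse liver microsomes (0.5 mg/ml) incubated with 1 μM test compound at 37°C with NADPH cofactor (1 mM).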

CDK12, sequence (Q9NYV4 whole entry): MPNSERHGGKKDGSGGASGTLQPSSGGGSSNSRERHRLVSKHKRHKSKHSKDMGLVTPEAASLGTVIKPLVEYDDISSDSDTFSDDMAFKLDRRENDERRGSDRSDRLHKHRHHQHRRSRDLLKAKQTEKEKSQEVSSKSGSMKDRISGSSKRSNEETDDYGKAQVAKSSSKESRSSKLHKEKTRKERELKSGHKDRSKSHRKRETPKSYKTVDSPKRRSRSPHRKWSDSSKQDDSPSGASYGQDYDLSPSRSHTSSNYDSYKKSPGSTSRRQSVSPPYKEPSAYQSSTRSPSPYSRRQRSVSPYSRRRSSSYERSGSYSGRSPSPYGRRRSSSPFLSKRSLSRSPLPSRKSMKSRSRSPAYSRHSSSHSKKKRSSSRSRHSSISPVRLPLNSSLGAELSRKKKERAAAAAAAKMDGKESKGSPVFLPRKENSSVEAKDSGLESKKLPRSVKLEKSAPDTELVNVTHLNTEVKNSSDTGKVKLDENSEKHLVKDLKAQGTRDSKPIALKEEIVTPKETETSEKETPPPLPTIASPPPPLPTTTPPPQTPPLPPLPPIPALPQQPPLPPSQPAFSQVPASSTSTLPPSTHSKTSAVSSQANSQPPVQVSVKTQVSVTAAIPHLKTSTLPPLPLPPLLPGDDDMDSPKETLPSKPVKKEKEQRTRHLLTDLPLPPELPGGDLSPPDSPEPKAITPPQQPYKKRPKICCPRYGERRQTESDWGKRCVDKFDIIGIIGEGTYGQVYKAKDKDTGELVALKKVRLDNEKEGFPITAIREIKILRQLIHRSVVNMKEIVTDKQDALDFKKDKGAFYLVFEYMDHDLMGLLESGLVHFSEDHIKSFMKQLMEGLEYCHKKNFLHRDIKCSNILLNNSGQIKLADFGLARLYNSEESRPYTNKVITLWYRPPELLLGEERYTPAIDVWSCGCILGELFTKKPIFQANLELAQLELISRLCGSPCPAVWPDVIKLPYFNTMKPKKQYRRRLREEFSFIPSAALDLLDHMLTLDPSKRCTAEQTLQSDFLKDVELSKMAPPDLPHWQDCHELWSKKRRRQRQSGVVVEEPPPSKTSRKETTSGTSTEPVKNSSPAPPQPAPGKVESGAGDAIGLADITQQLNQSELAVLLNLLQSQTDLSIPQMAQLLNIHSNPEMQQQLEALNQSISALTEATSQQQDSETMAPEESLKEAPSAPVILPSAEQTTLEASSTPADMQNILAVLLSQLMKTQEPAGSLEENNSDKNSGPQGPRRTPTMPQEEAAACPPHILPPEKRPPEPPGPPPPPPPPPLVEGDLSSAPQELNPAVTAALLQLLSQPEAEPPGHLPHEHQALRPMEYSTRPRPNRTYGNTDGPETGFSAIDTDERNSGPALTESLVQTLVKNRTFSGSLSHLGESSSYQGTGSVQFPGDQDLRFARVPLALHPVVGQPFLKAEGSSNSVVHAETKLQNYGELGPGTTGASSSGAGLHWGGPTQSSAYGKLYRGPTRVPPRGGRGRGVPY
CDK12, sequence (O75909 whole entry partner): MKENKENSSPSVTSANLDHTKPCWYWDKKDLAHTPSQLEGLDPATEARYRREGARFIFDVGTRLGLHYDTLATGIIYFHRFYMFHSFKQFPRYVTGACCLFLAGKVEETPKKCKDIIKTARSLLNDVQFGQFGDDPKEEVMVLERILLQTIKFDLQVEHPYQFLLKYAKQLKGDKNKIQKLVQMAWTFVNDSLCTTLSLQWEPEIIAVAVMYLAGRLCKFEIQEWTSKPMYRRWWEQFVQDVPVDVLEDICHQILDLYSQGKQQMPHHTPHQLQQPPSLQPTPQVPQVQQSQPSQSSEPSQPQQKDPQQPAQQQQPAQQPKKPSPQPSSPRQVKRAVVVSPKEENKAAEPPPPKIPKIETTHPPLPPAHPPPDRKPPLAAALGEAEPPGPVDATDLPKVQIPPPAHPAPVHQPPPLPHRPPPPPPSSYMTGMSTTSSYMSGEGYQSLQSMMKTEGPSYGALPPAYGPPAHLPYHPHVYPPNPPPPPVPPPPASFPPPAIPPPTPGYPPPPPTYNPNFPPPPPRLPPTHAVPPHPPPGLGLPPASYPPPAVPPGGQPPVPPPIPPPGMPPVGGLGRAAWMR

BSJ-5-63–induced degradation of CDK12/7/9 after pretreatment with the proteasome inhibitor (CDK12): rescued
Compound: CC(C)C[C@@H](C=O)NC(=O)[C@H](CC(C)C)NC(=O)[C@H](CC(C)C)NC(=O)OCc1ccccc1 [MG132] (Cbz-Leu-Leu-Leu-aldehyde)

Compound: O=C(c1cc(Cc2n[nH]c(=O)c3ccccc23)ccc1F)N1CCN(C(=O)C2CC2)CC1 [Olaparib]
sensitivity of CDK12-KO 22Rv1 cells compared with AAVS1 control (PCa cells): significantly enhanced sensitivity
22Rv1 tumor growth, monotherapy (22Rv1 xenografts): partial inhibition
number of apoptotic cells in 22Rv1 tumors, monotherapy (22Rv1 xenografts): notably increased
DU145 tumor growth, monotherapy (DU145 xenografts): only partial inhibition of tumor growth
BID-PC4 PDX tumor growth, monotherapy (BID-PC4 PDX): insensitive
tumor growth of CDK12-KO 22Rv1 xenografts ([1]; 3 weeks): marked sensitivity
tumor weight of CDK12-KO 22Rv1 xenografts ([1]; day 21): reduction in tumor weight

half-life at 1 μM [2]: 10 min
microsomal CLint at 1 μM [2]: 69 µL/min/mg
Compound: CCN(CC)CCNC(=O)c1c(C)[nH]c(/C=C2\C(=O)Nc3ccc(F)cc32)c1C [Sunitinib]
